In ChEMBL document CHEMBL1938336, “Quinolone derivatives containing strained spirocycle as orally active glycogen synthase kinase 3β (GSK-3β) inhibitors for type 2 diabetics” (Bioorg Med Chem, 2012):
Converted amounts (≈) assume the structure as drawn.

What was measured:
[1] = target: T1, Glycogen synthase kinase-3 beta (Homo sapiens, UniProt P49841); assay: Inhibition of GSK3-beta in human HepG2 cells assessed as incorporation of [3H]glucose into glycogen at 30 uM after 3 hrs by liquid scintillation counting relative to CHIR99021; format: cell-based
Method in brief: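 Hep G2 cells seeded at 1 × 10^5 per well and cultured 3 days, then serum-starved 3 h in low-glucose DMEM. Compound added at varying concentrations with […] D-[2-3H]glucose (0.3% DMSO final) for 3 h at 37 °C. Cells lysed in KOH, glycogen ethanol-precipitated, and [3H] incorporation counted by scintillation. Efficacy is % of reference at 30 µM; n = 3.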
Target sequence in this assay (P49841 whole entry, looked up): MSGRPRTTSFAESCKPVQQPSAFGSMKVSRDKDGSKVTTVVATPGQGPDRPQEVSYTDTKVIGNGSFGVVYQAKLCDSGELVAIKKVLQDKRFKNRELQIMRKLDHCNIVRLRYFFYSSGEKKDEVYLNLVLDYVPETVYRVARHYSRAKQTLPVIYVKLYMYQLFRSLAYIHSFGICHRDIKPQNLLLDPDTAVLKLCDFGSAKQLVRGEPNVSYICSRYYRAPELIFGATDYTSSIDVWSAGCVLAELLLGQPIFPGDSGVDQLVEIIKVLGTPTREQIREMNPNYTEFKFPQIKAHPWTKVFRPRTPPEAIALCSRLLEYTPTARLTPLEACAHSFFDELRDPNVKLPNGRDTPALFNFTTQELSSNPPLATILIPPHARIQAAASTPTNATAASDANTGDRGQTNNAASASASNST

Mus musculus [2] = assay: Antidiabetic activity in fasted ICR mouse assessed as inhibition of plasma glucose concentration at 300 mg/kg, po administered 30 mins prior to glucose-challenge by oral glucose tolerance test; format: functional
Method in brief: (§1)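 7-week-old ICR mice fasted 15–17 h, dosed orally with compound suspended in 0.3% CMC-Na or with vehicle. Glucose 5 g/kg given orally 30 min later. Tail-vein blood sampled before dosing and at 0, 0.5, 1 and 2 h after the glucose load; plasma glucose measured by glucose C II-test. The summed 0.5 + 1 h glucose values are expressed as % decrease versus vehicle.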

[3] = target: T1, Glycogen synthase kinase-3 beta; assay: Inhibition of GSK3-beta in human HepG2 cells assessed as incorporation of [3H]glucose into glycogen after 3 hrs by liquid scintillation counting; format: cell-based
Target sequence in this assay (P49841 whole entry): as the sequence (P49841 whole entry, looked up) above

Staphylococcus aureus = assay: Antibacterial activity against Staphylococcus aureus after 18 hrs by microdilution method; format: organism-based; conditions: in vitro
[4] = target: T1, Glycogen synthase kinase-3 beta; assay: Inhibition of human recombinant GSK3-beta after 1 hr by KinaseGlo luciferase assay
Target sequence in this assay (P49841 whole entry): as the sequence (P49841 whole entry, looked up) above

Escherichia coli = assay: Antibacterial activity against Escherichia coli after 18 hrs by microdilution method; format: organism-based
[5] = Ratio of drug uptake in ICR mouse liver to ICR mouse plasma at 300 mg/kg, po at 4 hrs; format: ADME, organism-based; parameters: dose 300 mg/kg, route oral
Method in brief: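 Liver and plasma concentrations measured 4 h after an oral 300 mg/kg dose in ICR mice; ratio given as liver/plasma; means, n = 5–6.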

[6] = AUC in ICR mouse liver at 300 mg/kg, po; format: ADME, organism-based; parameters: dose 300 mg/kg, route oral
Method in brief: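 ICR mice dosed orally at 300 mg/kg. Liver AUC was calculated from the plasma AUC and the liver-to-plasma concentration ratio at 4 h post-dose. Means, n = 5–6.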

[7] = AUC (0 to 25 hrs) in ICR mouse plasma at 300 mg/kg, po; format: ADME, organism-based; parameters: time < 25 hr, dose 300 mg/kg, route oral
Mus musculus [8] = assay: Antidiabetic activity in po dosed fasted ICR mouse assessed as inhibition of plasma glucose concentration administered 30 mins prior to glucose-challenge by oral glucose tolerance test; format: functional, organism-based; method in brief: as §1
Mus musculus [9] = assay: Antidiabetic activity in fasted ICR mouse assessed as inhibition of plasma glucose concentration at 150 mg/kg, po administered 30 mins prior to glucose-challenge by oral glucose tolerance test; format: functional; method in brief: as §1
Mus musculus [10] = assay: Antidiabetic activity in fasted ICR mouse assessed as inhibition of plasma glucose concentration at 100 mg/kg, po administered 30 mins prior to glucose-challenge by oral glucose tolerance test; format: functional; method in brief: as §1
Mus musculus [11] = assay: Ratio of AUC (0 to 25 hrs) in ICR mouse plasma to AUC in ICR mouse liver at 300 mg/kg, po; format: ADME, organism-based; parameters: dose 300 mg/kg, route oral; conditions: in vivo
Mus musculus [12] = assay: Antidiabetic activity in fasted ICR mouse assessed as inhibition of plasma glucose concentration at 50 mg/kg, po administered 30 mins prior to glucose-challenge by oral glucose tolerance test; format: functional; method in brief: as §1

| Structure (SMILES) | Efficacy [1] [%] | EC50 [3] [nM] | MIC (Staphylococcus aureus) [µM] | IC50 [4] [nM] | MIC (Escherichia coli) [µM] | Kp at 4 h [5] | AUC [6] [µM·h] | AUC(0-t) at 25 h [7] [µM·h] | Ratio AUC (Mus musculus [11]) | inhibition in vivo at 300 mg/kg (Mus musculus [2]) [%] | inhibition (Mus musculus [8]) | inhibition in vivo at 150 mg/kg (Mus musculus [9]) [%] | inhibition in vivo at 100 mg/kg (Mus musculus [10]) [%] | inhibition in vivo at 50 mg/kg (Mus musculus [12]) [%] |
| --- | --- | --- | --- | --- | --- | --- | --- | --- | --- | --- | --- | --- | --- | --- |
| Nc1c(F)c(NCCNc2ccccn2)c2c3c1c(=O)c(C(=O)O)cn3C1(CCCC1)CO2 | – | 20000 | – | – | – | – | – | – | – | – | – | – | – | – |
| Nc1c(F)c(NCCNc2ccccn2)c2c3c1c(=O)c(C(=O)O)cn3C1(CCCC1)CCO2 | 85 | 13000 | > 34 | 250 | > 34 | – | – | – | – | – | – | – | – | – |
| Nc1c(F)c(NCCNc2ccccn2)c2c3c1c(=O)c(C(=O)O)cn3C1(CCC1)CCO2 | 65 | 3200 | 18 (≈ 8.16 µg/mL) | 36 | > 34 | 32 | 760 | 24 | 32 | 31 | Dose-dependent effect | 39 | 32 | 20 |
| CC1CC2(CCC2)n2cc(C(=O)O)c(=O)c3c(N)c(F)c(NCCNc4ccccn4)c(c32)O1 (configuration not stated) | 94 | 2100 | > 34 | 250 | > 34 | – | – | – | – | – | – | – | – | – |

More lines, main results first:

| Efficacy [1] [%] | EC50 [3] [nM] | MIC (Staphylococcus aureus) [µM] | IC50 [4] [nM] | MIC (Escherichia coli) [µM] | Kp at 4 h [5] | AUC [6] [µM·h] | AUC(0-t) at 25 h [7] [µM·h] | Ratio AUC (Mus musculus [11]) | Structure (SMILES) | inhibition in vivo at 300 mg/kg (Mus musculus [2]) [%] | inhibition (Mus musculus [8]) | inhibition in vivo at 150 mg/kg (Mus musculus [9]) [%] | inhibition in vivo at 100 mg/kg (Mus musculus [10]) [%] | inhibition in vivo at 50 mg/kg (Mus musculus [12]) [%] |
| --- | --- | --- | --- | --- | --- | --- | --- | --- | --- | --- | --- | --- | --- | --- |
| 100 | – | – | – | – | – | – | – | – | Cc1cnc(-c2cnc(NCCNc3ccc(C#N)cn3)nc2-c2ccc(Cl)cc2Cl)[nH]1 [LADUVIGLUSIB] | 38 | – | – | – | – |
| 12 | – | > 140 | 550 | > 140 | – | – | – | – | Nc1c(F)c(NCCNc2ccccn2)c2c3c1c(=O)c(C(=O)O)cn3C1(CCC1)CCN2 | – | – | – | – | – |
| 48 | 1400 | > 34 | 10 | > 34 | 32 | 217 | 6.8 | – | CC1COc2c(NCCNc3ccccn3)c(F)c(N)c3c(=O)c(C(=O)O)cn(c23)C12CCC2 (configuration not stated) | 13 | – | – | – | – |
| – | – | – | – | – | 3.8 | 820 | 210 | – | Cc1c[nH]c(-c2cnc(NCCNc3ccc(C#N)cn3)nc2-c2ccc(Cl)cc2Cl)n1 [LADUVIGLUSIB] | – | – | – | – | – |
| 42 | – | 5 (≈ 2.2 µg/mL) | 37 | 9 (≈ 3.96 µg/mL) | – | – | – | – | Nc1c(F)c(NCCNc2ccccn2)c2c3c1c(=O)c(C(=O)O)cn3C1(CCO2)CC1 | – | – | – | – | – |
